The array DNA melting data of Ke et al. (doi:10.1101/2024.01.08.574731)

What was measured:
[1] = melting temperature; fluorescence melt of hairpins on a sequencing array, two-state fit, raised by 9.35 °C to match UV melts; settings: sodium 0.088 M
How it was run: (§1)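 Library hairpins on a sequenced MiSeq flow cell carried annealed Cy3 and quencher oligos, and their Cy3 fluorescence was imaged in 50 mM Na-HEPES pH 8.0 with 25 mM NaCl, in 2.5 °C steps up to 60 °C. Signals were normalised to Cy3 before quenching and to control constructs. Melting temperature and folding enthalpy were obtained from bootstrapped two-state fits, combined by inverse-variance weighting across four replicates, and the fitted temperatures were then raised by 9.35 °C to match UV melts.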

[2] = folding enthalpy; higher = less favourable; fluorescence melt of hairpins on a sequencing array, two-state fit; settings: sodium 0.088 M
How it was run: as §1

Row | Sequence | Tm [1] | folding enthalpy [2]
1 | GGAGGCGAAAGCCCATCC ((((((....)))..))) | 31.3 °C | -9.1 kcal/mol
2 | GGAGGCGAAAGCCCGTCC ((((((....)))..))) | 39.7 °C | -8.99 kcal/mol
3 | GGAGGCGAAAGCCGCTCC ((((((....)))..))) | 49.2 °C | -9.69 kcal/mol
4 | GGAGGCGAAAGCCTTTCC ((((((....)))..))) | 32.4 °C | -10.3 kcal/mol
5 | GGAGGCGCGAAAGCGTCC (((..(((....)))))) | 47 °C | -8.65 kcal/mol
6 | GGAGGGCCGAAAGGCTCC (((..(((....)))))) | 39.4 °C | -9.45 kcal/mol
7 | GGAGGGGAAACCCTCC ((((((....)))))) | 62.8 °C | -30.9 kcal/mol
8 | GGAGGTACGAAAGTATCC (((..(((....)))))) | 32.9 °C | -13 kcal/mol
9 | GGAGGTTCGAAAGAATCC (((..(((....)))))) | 28.9 °C | -14.4 kcal/mol
10 | GGAGTAGGAAACCACTCC (((((.(....).))))) | 42.6 °C | -28.3 kcal/mol
11 | GGAGTAGGAAACTACCCC ((.((((....)))).)) | 35.1 °C | -24.4 kcal/mol
12 | GGAGTCCCGAAAGGGTCC (((..(((....)))))) | 34 °C | -12.4 kcal/mol
13 | GGAGTCGAAAGACACTCC ((((((....)))..))) | 37.5 °C | -16 kcal/mol
14 | GGAGTCGAAAGACCTCC ((((((....))).))) | 50 °C | -24.5 kcal/mol
15 | GGAGTCGAAAGACCTTCC ((((((....)))..))) | 40.6 °C | -22.5 kcal/mol
16 | GGAGTCGAAAGACTATCC ((((((....)))..))) | 32.9 °C | -13.8 kcal/mol
17 | GGAGTCGAAAGACTTCC ((((((....))).))) | 48.7 °C | -21.2 kcal/mol
18 | GGAGTCGAAAGACTTTCC ((((((....)))..))) | 34 °C | -11.1 kcal/mol
19 | GGAGTGAAAACTCC (((((....))))) | 54.8 °C | -27.2 kcal/mol
20 | GGAGTGCCGAAAGGCTCC (((..(((....)))))) | 41.9 °C | -12.2 kcal/mol
21 | GGAGTGCGAAAGCATCC (((.(((....)))))) | 48.2 °C | -17.1 kcal/mol
22 | GGAGTGCGAAAGCATTCC (((.(((....))).))) | 58.1 °C | -30.4 kcal/mol
23 | GGAGTGGGAAACCGCTCC ((((.((....)).)))) | 57.8 °C | -44.3 kcal/mol

Row | Sequence | Tm [1] | folding enthalpy [2]
24 | GGAGTGGGAAACCGTTCC (((..((....))..))) | 32.3 °C | -17.8 kcal/mol
25 | GGAGTGGGAAACTACTCC (((((.(....).))))) | 49.5 °C | -24.8 kcal/mol
26 | GGAGTTACGAAAGTATCC (((..(((....)))))) | 26.1 °C | -9.09 kcal/mol
27 | GGAGTTGGAAACAACTCC (((((((....))))))) | 65.9 °C | -45.3 kcal/mol
28 | GGAGTTGGAAACAGCTTC (.((.((....)).)).) | 37.1 °C | -37 kcal/mol
29 | GGATAAGAAATTATCC ((((((....)))))) | 42.1 °C | -27.6 kcal/mol
30 | GGATAAGGAAACTTATCC (((((((....))))))) | 52.8 °C | -37.6 kcal/mol
31 | GGATACGAAAGTAAATCC ((((((....)))..))) | 35.8 °C | -19.4 kcal/mol
32 | GGATACGAAAGTAATTCC ((((((....)))..))) | 27.7 °C | -12 kcal/mol
33 | GGATACGAAAGTAGGTCC ((((((....)))..))) | 28.4 °C | -8.27 kcal/mol
34 | GGATACGAAAGTATATCC ((((((....)))..))) | 34.5 °C | -18.3 kcal/mol
35 | GGATACGGAAACGTATTC (.(((((....))))).) | 45.2 °C | -24.8 kcal/mol
36 | GGATACTCGAAAGAGTCC (((..(((....)))))) | 32.6 °C | -11.7 kcal/mol
37 | GGATAGGGAAACCTGTCC (((.(((....))).))) | 48.2 °C | -30.9 kcal/mol
38 | GGATATCGAAAGATTCC (((.(((....)))))) | 39.5 °C | -25.9 kcal/mol
39 | GGATATGGAAACATACCC ((.((((....)))).)) | 33.2 °C | -25.3 kcal/mol
40 | GGATATGGAAACATATCC (((((((....))))))) | 54.7 °C | -47 kcal/mol
41 | GGATATGGAAACATATTC (.(((((....))))).) | 36.9 °C | -22.2 kcal/mol
42 | GGATATGGAAACATGTCC (((.(((....))).))) | 45.3 °C | -30.4 kcal/mol
43 | GGATCACGAAAGTGCTCC (((.(((....))).))) | 49.4 °C | -27.4 kcal/mol
44 | GGATCAGCGAAAGCTTCC (((..(((....)))))) | 30.7 °C | -12.7 kcal/mol
45 | GGATCAGGAAACTGGTTC (.(.(((....))).).) | 29.1 °C | -12.2 kcal/mol
46 | GGATCCCGAAAGGGCTCC (((.(((....))).))) | 51.3 °C | -26.5 kcal/mol
